Screening results from PubChem.
HCV NS3 hel inh: blocks Hepatitis C virus NS3 helicase unwinding; NS3 helicase DNA unwinding, Cy5 molecular beacon fluorescence; actives 0.56% (n = 290,000); inhibition, % at 10.9 µM;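 active means inhibition above the mean of all tested compounds plus 3 SD, set per campaign, cut at about 35% in these data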
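Test system: hepatitis C virus NS3 helicase domain fragment enzyme. Also added: annealed dual-labelled DNA beacon duplex, ATP-started. Timing: 60 min unwinding reaction at 25 °C after ATP addition. Technique: Cy5 fluorescence. Measure: % inhibition of unwinding.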
DNMT1 inh: inhibitors of human DNMT1 | DNMT1 molecular beacon, Hinp1I cleavage, fluorescence | inhibition (reported as % activation of signal), % at 10 µM | P26358 | actives 0.83% (n = 360,000) | AID 588458; in the data active means inhibition above about 50%
SUMO1 PPI mod: modulators of human SUMO1-mediated protein-protein interactions. P63165. inhibition, % at 20 µM. actives 0.33% (n = 360,000). SUMO1 binding to a labelled peptide, TR-FRET, 1 h
Pemphigus Ab inh: human desmoglein-3 autoantibody binding inhibition | P32926 | DSG3-coupled beads, scFv-anti-DSG3-GFP binding, flow cytometry; active compounds read low | binding (percent of control), % at 10 µM | actives 0.48% (n = 310,000) | AID 588358;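 active means binding more than 3 SD below its plate's average and above zero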;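 further: hits lower antibody fragment binding to DSG3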
Target sequence (P32926 whole entry, looked up, the tested form may be a part): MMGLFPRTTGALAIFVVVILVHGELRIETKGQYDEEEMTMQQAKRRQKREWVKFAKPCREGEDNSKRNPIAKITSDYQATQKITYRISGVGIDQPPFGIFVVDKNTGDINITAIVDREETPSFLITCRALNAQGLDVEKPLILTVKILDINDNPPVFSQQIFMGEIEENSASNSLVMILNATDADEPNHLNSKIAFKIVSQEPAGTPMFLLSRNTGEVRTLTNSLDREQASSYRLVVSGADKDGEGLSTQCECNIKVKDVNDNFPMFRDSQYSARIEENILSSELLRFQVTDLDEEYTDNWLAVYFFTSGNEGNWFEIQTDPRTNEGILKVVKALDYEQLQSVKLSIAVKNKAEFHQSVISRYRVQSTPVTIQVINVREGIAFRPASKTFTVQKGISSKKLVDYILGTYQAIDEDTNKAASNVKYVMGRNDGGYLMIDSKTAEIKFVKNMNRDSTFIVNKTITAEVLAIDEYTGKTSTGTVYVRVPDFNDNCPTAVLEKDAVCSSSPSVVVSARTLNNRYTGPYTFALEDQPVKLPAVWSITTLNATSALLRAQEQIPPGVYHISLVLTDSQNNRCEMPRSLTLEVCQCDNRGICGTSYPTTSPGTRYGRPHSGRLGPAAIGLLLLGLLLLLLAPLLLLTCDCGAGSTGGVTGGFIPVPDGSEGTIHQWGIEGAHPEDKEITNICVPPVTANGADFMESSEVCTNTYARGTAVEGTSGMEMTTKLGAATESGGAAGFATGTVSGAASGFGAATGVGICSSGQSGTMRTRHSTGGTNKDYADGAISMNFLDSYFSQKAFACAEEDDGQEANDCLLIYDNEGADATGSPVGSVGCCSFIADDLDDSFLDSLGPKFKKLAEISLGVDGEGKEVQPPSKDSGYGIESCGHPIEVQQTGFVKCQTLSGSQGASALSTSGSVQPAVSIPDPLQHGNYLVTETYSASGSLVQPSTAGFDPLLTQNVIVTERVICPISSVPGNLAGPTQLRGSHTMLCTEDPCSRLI
UHRF1 binding: blocks human UHRF1 binding to methylated DNA; actives 0.75% (n = 370,000); Q96T88; inhibition, % at 4.4 µM; AID 687016; UHRF1 binding to methylated oligo, TR-FRET; in the data active means inhibition above about 21%;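 further: UHRF1 SRA domain binding a hemimethylated CpG hairpin DNA probe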
MBD2 inh: MBD2-methylated oligo binding inhibition; actives 0.31% (n = 370,000); TR-FRET, MBD2 binding to methylated oligonucleotide; AID 686964; inhibition, % at 4.4 µM; Q9UBB5; in the data active means inhibition above about 13%
NS3 helicase cf: HCV NS3 helicase inhibition, confirmation assay; NS3 helicase DNA unwinding, Cy5 molecular beacon fluorescence; actives 31% (n = 1,600); inhibition, % at 10.9 µM; shares compounds with HCV NS3 hel inh;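 active means inhibition above the mean of all tested compounds plus 3 SD, cutoff set per campaign, cut at about 36% in these data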
FID counter trip: displaces DNA intercalator in HCV helicase counter-screen; shares compounds with HCV NS3 hel inh; DNA fluorescent intercalator displacement, fluorescence; inhibition, % at 7.9 µM; actives 4% (n = 1,600); AID 1945;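 further: higher means more displacement of ethidium bromide from the DNA hairpin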
FID counter DR: displaces fluorescent intercalator from DNA, HCV helicase counter-screen; IC50, µM; shares compounds with HCV NS3 hel inh; fluorescent intercalator displacement from DNA, fluorescence; 120 tested, under 10 active; call rule not given here
Hits are given with their value; . = inactive; / = not tested or not shown. Rows were chosen to be rich in hits. Some 2.5% of all compounds tested hit in one or more screens of this group. Unless noted, no stated cut-off is given here; in the data, active means inhibition above about 37%; inactive means the rest.

SMILES	HCV NS3 hel inh	DNMT1 inh	SUMO1 PPI mod	Pemphigus Ab inh	UHRF1 binding	MBD2 inh	NS3 helicase cf	FID counter trip	others
O=C(OCc1nnc(-c2ccccc2)o1)c1ccc(S(=O)(=O)NCc2ccco2)cc1	.	.	.	.	.	.	/	/
Cn1cccc1Cc1nnc(SCC(=O)NCc2ccco2)n1CCc1ccccc1	36	.	.	.	.	.	.	.
COC(=O)c1cc(O)cc(OC)c1C(=O)c1c(O)cc(C)cc1O	/	.	.	/	.	.	/	/
Cc1cc(C)c(-c2c(O)c3cccc4c3n(c2=O)CCC4)c(C)c1	40	.	.	.	.	.	.	.
NC(=O)c1c(NC(=O)c2ccc(F)cc2Cl)sc2c1CCC2	.	.	.	.	.	.	/	/
Cc1ccsc1/C=C1/C(=O)NN(c2ccccc2)C1=O	.	.	.	.	.	.	/	/
O=C(O)CSc1c2c(nc3cc(C(=O)Nc4cccc(C(F)(F)F)c4)ccc13)CCC2	.	.	.	/	.	.	/	/
Cc1ccccc1C(=O)NC1CCN(CC(=O)Nc2c(C)cccc2C)CC1	.	.	.	/	.	.	/	/
Cc1c(Cl)cccc1NC(=O)c1ccc(-n2ccnc2)nc1	.	.	.	/	.	.	/	/
C[C@@H]1CCN(C2CC2)S(=O)(=O)c2ccc(N3CCC[C@@H]3C)cc2O1	/	/	/	/	.	.	/	/
N#CCCN(C(=O)CSc1nnc(-c2ccncc2)n1C1CC1)c1ccccc1	/	.	.	.	.	.	/	/
Cc1cc(NC(=O)Cc2ccc(Br)cc2)no1	.	.	.	.	.	.	/	/
Cc1nnc(SCC(=O)Nc2cc(S(=O)(=O)N3CCOCC3)ccc2N2CCCC2)s1	/	.	.	.	.	.	/	/
Cc1ccc(-c2nn(-c3ccccc3)cc2/C=C2\SC(=S)N(CC(=O)O)C2=O)cc1	47	.	.	.	.	.	61	46
O=C(OCn1nnc2ccccc2c1=O)c1ccc(F)c(S(=O)(=O)N2CCOCC2)c1	/	.	.	.	73.1	.	/	/
COc1ccc2c(c1)c(=O)oc1cc(OCC(=O)N3CCC(C)CC3)ccc12	.	63	.	.	/	/	/	/
O=C1CC(NCc2ccc3c(c2)OCO3)C(=O)N1CCc1ccccc1 (stereo not drawn)	54	.	.	.	.	.	.	.
COCCNC(=O)c1cc(-c2cccc(OC)c2)on1	.	.	.	.	.	.	/	/
COc1ccc2[nH]c3c(C)c4ccncc4c(C)c3c2c1	42	.	.	/	36	33	112	90
O=C(CSc1nc2ccccc2n1Cc1ccccc1Cl)N/N=C/c1ccccc1C(=O)O	40	.	.	.	.	.	50	.
O=C(NCc1ccco1)c1ccc(Cl)nc1	.	.	.	78.3	.	.	/	/
Oc1ccc(/C=N/Nc2ccnc3cc(Cl)ccc23)c(O)c1O	40.2	.	.	92.7	.	.	.	44.9
O=C(c1ccc(Cl)c(Cl)c1)N1CCC(=O)N(C(COCc2ccccc2)Cc2ccccc2)CC1 (stereo not drawn)	.	.	.	.	.	.	/	/
CCOc1ccc(-c2ccc(/C=C3/C(=N)N4C(C)=CSC4=NC3=O)o2)c([N+](=O)[O-])c1	48.1	.	.	.	.	.	.	.
Cc1ccc(N/C=C2/Sc3ccccc3NC2=O)cc1	.	.	.	.	.	.	/	/
SMILES	HCV NS3 hel inh	DNMT1 inh	SUMO1 PPI mod	Pemphigus Ab inh	UHRF1 binding	MBD2 inh	NS3 helicase cf	FID counter trip	others
COc1cc(C(=O)N/C(=C/c2ccc(F)cc2)C(=O)NC(C(=O)O)c2ccccc2)cc(OC)c1OC (stereo not drawn)	36.6	.	.	.	.	.	.	.
N=C1/C(=C/c2ccc(OCc3ccccc3)cc2)C(=O)N=C2SC(CC(=O)N3CCOCC3)=NN12	.	.	.	.	.	.	/	/
COc1ccccc1NS(=O)(=O)c1cccc(C(=O)N/N=C/c2ccc3c(c2)OCCO3)c1	.	.	.	.	.	.	/	/
Cc1onc(-c2ccccc2)c1C(=O)NCc1ccc(F)cc1	/	.	.	.	.	.	/	/
CC(C)N=c1scc(-c2cccs2)n1/N=C/c1ccc(O)c(O)c1O	42.6	.	.	/	.	.	.	.
CCN1C/C(=C/c2ccc(N3CCOCC3)cc2)C(=O)/C(=C/c2ccc(N3CCOCC3)cc2)C1	51.3	.	.	/	.	.	.	.
O=C(COc1ccc(Cl)cc1)NCCSCc1cccc(Cl)c1	.	.	.	.	.	.	/	/
CCCC(=O)Nc1ccc(-c2csc(N/N=C\c3ccncc3)n2)cc1	38	.	.	.	.	.	.	.
CC(=O)c1sc(NC(=O)c2ccc(COc3ccccc3Cl)o2)nc1C	42	.	.	.	.	.	.	.
O=[N+]([O-])c1ccc(CSc2nnc3ccccn23)cc1	.	.	.	.	.	.	/	/
CN(C)CCNC(=O)c1sc2cccc(F)c2c1Cl	.	.	.	.	.	.	/	/
Cc1csc(NC(=O)CSc2nnc(-c3ccccc3)o2)n1	.	.	.	.	.	.	/	/
O=C(Nc1ccc(N2CCCC2)cc1)c1ccc(Cl)cc1Cl	.	.	.	.	.	.	/	/
CC(C)CC1NC(=O)c2ccc(Cl)cc2-n2c1nc1cc(F)ccc1c2=O (stereo not drawn)	/	/	/	/	.	.	/	/
CC(C)c1ccc(OCC(=O)N(Cc2ccco2)C2CCS(=O)(=O)C2)cc1 (stereo not drawn)	48	.	.	.	.	.	.	.
O=C(Cc1ccccc1)N/N=C/c1cc(Br)cc(Cl)c1O	.	.	.	.	57.8	.	/	/
CCN(CC)C(=O)CC(c1cc(OC)c(OC)c(OC)c1)c1c(OC)cc(OC)c2ccc(=O)oc12 (stereo not drawn)	/	.	.	.	.	.	/	/
CC(Oc1ccc2c(-c3ccccc3)cc(=O)oc2c1)C(=O)NC(Cc1c[nH]c2ccc(O)cc12)C(=O)O (stereo not drawn)	40.9	.	.	.	.	.	39.4	.
Cc1c(N=Nc2c(-c3ccc([N+](=O)[O-])cc3)[nH]n(C(N)=S)c2=O)cccc1[N+](=O)[O-]	.	75.5	.	.	.	.	/	/
CCN(CC)c1ccc(N=C2C(=O)Nc3ccccc32)cc1	45	.	.	.	.	.	.	.
COC(=O)c1ccc(NC(=O)C2CC(=O)N(c3ccc(C)cc3)C2)cc1 (stereo not drawn)	.	.	.	-25	.	.	/	/
O=C(O)C1C(c2ccccc2)C(C(=O)N2CCOCC2)C1c1ccccc1 (stereo not drawn)	.	.	.	.	.	.	/	/
